# Assay results pooled from the literature.
# Compare with care: the assays were run in different laboratories.
# Target: Insulin receptor (INSR, Homo sapiens, UniProt P06213)
Compound,effect on,action,technique,concentration,measurement,value
COc1ccc2[nH]c3c4[nH]c5ccc(OC)cc5c4c4c(c3c2c1)C(=O)NC4=O,binding,,,1 µM,remaining binding,66%
COc1ccc2oc(-c3ccc4nc(N)oc4c3)c/c(=N\c3ccccc3NC(=O)CCN)c2c1,binding,,,1 µM,remaining binding,85%
CC#CC(=O)N1CCC[C@H]1c1nc(-c2ccc(C(=O)Nc3ccccn3)cc2)c2c(N)nccn12,enzyme activity,inhibitor,,1 µM,inhibition,0%
C[C@H]1CC[C@H](n2c3cnccc3c3cnc(Nc4ccc5c(n4)CCN(C(=O)CO)C5)nc32)CC1,binding,,,1 µM,remaining binding,96%
CCCCC(=O)Nc1ccc(-c2ccc3ncn(CCC)c(=O)c3c2)cn1,binding,,competition with immobilised ligand,0.5 µM,remaining binding,100%
C1=C/COCc2cc(ccc2OCCN2CCCC2)Nc2nccc(n2)-c2cccc(c2)COC/1,binding,,,0.1 µM,remaining binding,83%
C=CC(=O)N1CCC([C@@H]2CCNc3c(C(N)=O)c(-c4ccc(Oc5ccccc5)cc4)nn32)CC1,cell-free assay,,,1 µM,inhibition,0%
N#Cc1ccc(NC(=O)Nc2ccccc2)cc1,cell-free assay,,competition with immobilised ligand,25 µM,remaining binding,89%
